From ChEMBL document CHEMBL4190269, “Design, synthesis and biological evaluation of novel 6-substituted pyrrolo [3,2-d] pyrimidine analogues as antifolate antitumor agents” (2017)
Calls of active or inactive are those of the source. The calls are words filed in the database; no cut-off is given here.

Legend:
HL-60 [1] = experiment: Antiproliferative activity against human HL60 cells after 48 hrs by MTS assay; type: functional; details: HL-60, 48 h
Method in brief: (§1)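 Cells in RPMI-1640 or DMEM with 10% FBS, 37 °C, 5% CO2. Exponentially growing cells seeded at 5 × 10^3 per well and grown 12 h. Compounds added at 10 nM to 100 μM for 48 h. MTS reagent added for 3 h, then OD read at 490 nm. 0.1% DMSO as control. Mean viability from three independent experiments.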

A549 [2] = experiment: Antiproliferative activity against human A549 cells after 48 hrs by MTS assay; type: functional; details: A549, 48 h; method in brief: as §1
NCI-H1299 = experiment: Antiproliferative activity against human NCI-H1299 cells after 48 hrs by MTS assay; type: functional; details: NCI-H1299, 48 h; method in brief: as §1
HeLa = experiment: Antiproliferative activity against human HeLa cells after 48 hrs by MTS assay; type: functional; method in brief: as §1
HCT-116 = experiment: Antiproliferative activity against human HCT116 cells after 48 hrs by MTS assay; type: functional; details: HCT-116, 48 h
HT-29 = experiment: Antiproliferative activity against human HT-29 cells after 48 hrs by MTS assay; type: functional; details: HT-29, 48 h; method in brief: as §1
A549 [3] = experiment: Inhibition of colony formation in human A549 cells at 20 uM treated for 48 hrs followed by compound washout measured after 8 days by Giemsa staining based assay; type: functional, cell-based
Method in brief: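 About 100 A549 cells per well plated and kept 24 h in RPMI with 10% dFBS and 2 nM LCV at 37 °C, 5% CO2. Compound at 0-20 μM added for 48 h, then medium replaced with drug-free medium for 8 days. Colonies fixed in methanol 30 min, Giemsa-stained 30 min, then counted.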

[4] = biological target: T1, Dihydrofolate reductase (Homo sapiens) (UniProt P00374); experiment: Inhibition of recombinant human DHFR at 100 uM using dihydrofolate as substrate in presence of NADPH by spectrophotometric method relative to control
T1 sequence (whole entry): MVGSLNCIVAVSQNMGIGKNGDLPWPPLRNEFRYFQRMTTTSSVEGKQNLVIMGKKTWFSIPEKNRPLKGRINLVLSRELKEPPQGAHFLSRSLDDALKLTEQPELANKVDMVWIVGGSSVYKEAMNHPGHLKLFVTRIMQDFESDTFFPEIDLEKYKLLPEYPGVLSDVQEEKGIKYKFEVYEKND
Method in brief: (§2)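 Recombinant human DHFR assayed with 0.1 mM dihydrofolate, 0.3 mM NADPH and 100 mM KCl, pH 7.5, 32 °C. Reaction started by adding enzyme and followed as OD change at 340 nm. Percent inhibition recorded at 1, 10 and 100 μM.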

[5] = biological target: T1, Dihydrofolate reductase (Homo sapiens); experiment: Inhibition of recombinant human DHFR at 1 to 10 uM using dihydrofolate as substrate in presence of NADPH by spectrophotometric method; method in brief: as §2
HL-60 [6] = experiment: Antiproliferative activity against human HL60 cells up to 1000 uM after 48 hrs in presence of excess of adenosine and AICA by MTS assay; type: functional, cell-based
HL-60 [7] = experiment: Antiproliferative activity against human HL60 cells up to 1000 uM after 48 hrs in presence of excess of thymidine by MTS assay; type: functional, cell-based
A549 [8] = experiment: Cell cycle arrest in human A549 cells assessed as accumulation at G1 phase at 1 uM after 72 hrs by propidium iodide staining based flow cytometry (reference value: 40.9%); type: functional
Method in brief: (§3)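 A549 cells treated 72 h in RPMI1640 with 10% dFBS and 2 nM LCV. Washed twice in ice-cold PBS and fixed in 70% ethanol at 4 °C overnight. Stained ≥20 min at room temperature in the dark with 50 μg/mL PI and 100 μg/mL RNase. Phase percentages from 1 × 10^4 cells by flow cytometry. DMSO-treated cells as reference.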

A549 [9] = experiment: Cell cycle arrest in human A549 cells assessed as accumulation at S phase at 1 uM after 72 hrs by propidium iodide staining based flow cytometry (reference value: 51.3%); type: functional; method in brief: as §3
A549 [10] = experiment: Cell cycle arrest in human A549 cells assessed as accumulation at G2 phase at 1 uM after 72 hrs by propidium iodide staining based flow cytometry (reference value: 7.8%); type: functional; method in brief: as §3
A549 [11] = experiment: Cell cycle arrest in human A549 cells assessed as accumulation at G1 phase at 10 uM after 72 hrs by propidium iodide staining based flow cytometry (reference value: 40.9%); type: functional; method in brief: as §3
A549 [12] = experiment: Cell cycle arrest in human A549 cells assessed as accumulation at S phase at 10 uM after 72 hrs by propidium iodide staining based flow cytometry (reference value: 51.3%); type: functional; method in brief: as §3
A549 [13] = experiment: Cell cycle arrest in human A549 cells assessed as accumulation at G2 phase at 10 uM after 72 hrs by propidium iodide staining based flow cytometry (reference value: 7.8%); type: functional; method in brief: as §3
A549 [14] = experiment: Induction of apoptosis in human A549 cells assessed as necrotic cells at 1 uM after 72 hrs by Annexin V-FITC/propidium iodide staining based flow cytometry (reference value: 3.58%); type: functional
Method in brief: (§4)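 A549 cells exposed 72 h in RPMI with 10% dFBS and 2 nM LCV, with an untreated control. Harvested by trypsinization and washed twice in cold PBS. Stained with annexin V-FITC/PI and ≥1 × 10^4 cells analyzed by flow cytometry. Quadrants: LR early apoptosis, UR late apoptosis/necrosis, UL dead, LL viable.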

A549 [15] = experiment: Induction of apoptosis in human A549 cells assessed as late apoptotic cells at 1 uM after 72 hrs by Annexin V-FITC/propidium iodide staining based flow cytometry (reference value: 1.24%); type: functional; method in brief: as §4
A549 [16] = experiment: Induction of apoptosis in human A549 cells assessed as live cells at 1 uM after 72 hrs by Annexin V-FITC/propidium iodide staining based flow cytometry (reference value: 94.86%); type: functional; method in brief: as §4
A549 [17] = experiment: Induction of apoptosis in human A549 cells assessed as early apoptotic cells at 1 uM after 72 hrs by Annexin V-FITC/propidium iodide staining based flow cytometry (reference value: 0.32%); type: functional; method in brief: as §4
A549 [18] = experiment: Induction of apoptosis in human A549 cells assessed as necrotic cells at 10 uM after 72 hrs by Annexin V-FITC/propidium iodide staining based flow cytometry (reference value: 3.58%); type: functional; method in brief: as §4
A549 [19] = experiment: Induction of apoptosis in human A549 cells assessed as late apoptotic cells at 10 uM after 72 hrs by Annexin V-FITC/propidium iodide staining based flow cytometry (reference value: 1.24%); type: functional; method in brief: as §4
A549 [20] = experiment: Induction of apoptosis in human A549 cells assessed as live cells at 10 uM after 72 hrs by Annexin V-FITC/propidium iodide staining based flow cytometry (reference value: 94.86%); type: functional; method in brief: as §4
A549 [21] = experiment: Induction of apoptosis in human A549 cells assessed as early apoptotic cells at 10 uM after 72 hrs by Annexin V-FITC/propidium iodide staining based flow cytometry (reference value: 0.32%); type: functional; method in brief: as §4

SMILES	GI50 (HL-60 [1])	GI50 (A549 [2])	GI50 (NCI-H1299)	GI50 (HeLa)	GI50 (HCT-116)	GI50 (HT-29)	also measured
CN(Cc1cc2nc(N)[nH]c(=O)c2[nH]1)c1ccc(C(=O)N[C@@H](CCC(=O)O)C(=O)O)cc1	> 100 µM	> 100 µM	> 100 µM	> 100 µM	> 100 µM	> 100 µM	–
CN(Cc1cnc2nc(N)nc(N)c2n1)c1ccc(C(=O)N[C@@H](CCC(=O)O)C(=O)O)cc1 [METHOTREXATE]	0.038 µM	0.014 µM	0.072 µM	> 100 µM	0.13 µM	> 100 µM	Activity (A549 [8]): 62%; Activity (A549 [9]): 38%; Activity (A549 [10]): 0%
Nc1nc2cc(CNc3ccc(C(=O)N[C@@H](CCC(=O)O)C(=O)O)cc3)[nH]c2c(=O)[nH]1	47.4 µM	79 µM	73.1 µM	85.1 µM	> 100 µM	> 100 µM	–
Nc1nc2c(Br)c(CNc3ccc(C(=O)N[C@@H](CCC(=O)O)C(=O)O)cc3)[nH]c2c(=O)[nH]1	40.1 µM	83 µM	> 100 µM	> 100 µM	> 100 µM	> 100 µM	–
C=CCn1c(CNc2ccc(C(=O)N[C@@H](CCC(=O)O)C(=O)O)cc2)cc2nc(N)[nH]c(=O)c21	15.5 µM	57.3 µM	68.4 µM	82.7 µM	> 100 µM	98.5 µM	–

Second part, led by results:

GI50 (HL-60 [1])	GI50 (A549 [2])	GI50 (NCI-H1299)	GI50 (HeLa)	GI50 (HCT-116)	GI50 (HT-29)	SMILES	also measured
13.5 µM	46 µM	51.3 µM	94.4 µM	> 100 µM	> 100 µM	Cn1c(CNc2ccc(C(=O)N[C@@H](CCC(=O)O)C(=O)O)cc2)cc2nc(N)[nH]c(=O)c21	–
> 100 µM	> 100 µM	> 100 µM	> 100 µM	> 100 µM	> 100 µM	C#CCN(Cc1cc2nc(N)[nH]c(=O)c2[nH]1)c1ccc(C(=O)N[C@@H](CCC(=O)O)C(=O)O)cc1	–
8.92 µM	0.73 µM	1.72 µM	73.1 µM	54.6 µM	99.1 µM	Nc1nc2cc(CCc3ccc(C(=O)N[C@@H](CCC(=O)O)C(=O)O)cc3)[nH]c2c(=O)[nH]1	inhibition (A549 [3]): Active; inhibition [4]: 66.7%; inhibition [5]: Active; Activity (HL-60 [6]): Active; Activity (HL-60 [7]): Active; Activity (A549 [8]): 33.7%; Activity (A549 [9]): 51.3%; Activity (A549 [10]): 15%; Activity (A549 [11]): 35%; Activity (A549 [12]): 45.6%; Activity (A549 [13]): 19.4%; Activity (A549 [14]): 4.46%; Activity (A549 [15]): 1.07%; Activity (A549 [16]): 94.08%; Activity (A549 [17]): 0.39%; Activity (A549 [18]): 3.56%; Activity (A549 [19]): 3.21%; Activity (A549 [20]): 88.02%; Activity (A549 [21]): 4.4%
> 100 µM	> 100 µM	> 100 µM	> 100 µM	> 100 µM	> 100 µM	CCN(Cc1cc2nc(N)[nH]c(=O)c2[nH]1)c1ccc(C(=O)N[C@@H](CCC(=O)O)C(=O)O)cc1	–
54.2 µM	> 100 µM	> 100 µM	> 100 µM	> 100 µM	> 100 µM	Nc1nc2c(I)c(CNc3ccc(C(=O)N[C@@H](CCC(=O)O)C(=O)O)cc3)[nH]c2c(=O)[nH]1	–
